Measurements taken from ChEMBL document CHEMBL1914330 (Eur J Med Chem, 2011).
Calls of active or inactive are those of the source. The rule behind the calls is not given here.

Columns and labels:
L1210 = test: Antiproliferative activity against mouse L1210 cells after 2 days by coulter counter analysis; assay type: functional, cell-based; conditions: L1210, 48 h
Outline: (§1)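 Cells suspended at 300,000–500,000 cells/mL and mixed 1:1 with diluted compound. Incubated at 37 °C for two days, then counted with a Coulter counter. IC50 is the concentration inhibiting proliferation by 50%, as mean ± SE from dose-response curves of at least three independent experiments.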

FM3A = test: Antiproliferative activity against mouse FM3A cells after 2 days by coulter counter analysis; assay type: functional, cell-based; conditions: 48 h
CCRF-CEM = test: Antiproliferative activity against human CEM cells after 2 days by coulter counter analysis; assay type: functional, cell-based; conditions: 48 h; outline: as §1
Bos taurus = species on record: Bos taurus; test: Displacement of [3H]colchicine from bovine brain tubulin at 5 uM by DEAE-cellulose filter method
Outline: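 Inhibition of [³H]colchicine binding to bovine brain tubulin. Reaction mixtures held 1 µM tubulin, 5 µM [³H]colchicine and 5 µM test compound.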

[1] = Antiproliferative activity against human taxol-resistant A549-T12 cells after 72 hrs by MTT assay; assay type: functional, cell-based; conditions: A549, 72 h
Outline: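 Cells seeded at 8 × 10³ per well in complete medium and exposed to a range of compound concentrations at 37 °C for 72 h. Viability read by MTT test. IC50 taken as the concentration inhibiting proliferation by 50%.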

HeLa [2] = test: Induction of apoptosis in human HeLa cells assessed as increase in hypodiploid DNA content at subG1-phase after 24 hrs by flow cytometric analysis relative to untreated control; assay type: functional, cell-based
Outline: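 HeLa cells treated for 24 h over 0.06–0.5 µM. Cells fixed in ice-cold 70% ethanol, lysed with buffer containing RNase A and 0.1% Triton X-100, and stained with PI. DNA content read by flow cytometry, including the sub-G1 fraction. Mean ± SEM of three independent experiments.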

HeLa [3] = test: Induction of cell cycle arrest at G2/M phase in human HeLa cells assessed as decrease in Cdc2 phosphorylation at Tyr15 at 0.25 to 5 uM after 24 hrs by Western blot analysis; assay type: functional, cell-based
Outline: (§2)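 HeLa cells treated for 24 or 48 h were washed in cold PBS and lysed on ice for 30 min. Lysates were cleared at 15,000 × g, run on SDS-PAGE and blotted. Membranes were probed 2 h at room temperature with antibodies to the target protein, then peroxidase secondary and ECL. Blots were reprobed for β-actin as loading control.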

HeLa [4] = test: Induction of cell cycle arrest at G2/M phase in human HeLa cells assessed as decrease in Cdc25C expression at 0.25 to 5 uM after 24 hrs by Western blot analysis; assay type: functional, cell-based; outline: as §2
HeLa [5] = test: Induction of cell cycle arrest at G2/M phase in human HeLa cells assessed as disappearance of Cdc25C expression at 0.25 to 5 uM after 48 hrs by Western blot analysis; assay type: functional, cell-based; outline: as §2
HeLa [6] = test: Induction of apoptosis in human HeLa cells assessed as accumulation of late apoptotic cells after 48 hrs by Annexin-V-FITC/propidium iodide staining-based flow cytometric analysis; assay type: functional, cell-based
Outline: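 HeLa cells treated for 24 or 48 h, then labelled with annexin-V-FITC and PI. Analysed by flow cytometry with excitation at 488 nm and emission at 525 nm (FITC) and 585 nm (PI). Quadrants scored as live, early apoptotic, late apoptotic or necrotic. Mean ± SEM of four independent experiments.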

HeLa [7] = test: Induction of apoptosis in human HeLa cells assessed as ROS production at 0.25 to 5 uM after 24 to 48 hrs by H2-DCFDA-staining-based flow cytometric analysis; assay type: functional, cell-based
Outline: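 HeLa cells treated 24 or 48 h, trypsinized and resuspended in HBSS containing HE (2.5 µM) or H₂DCFDA (0.1 µM). Incubated 10 min at 37 °C, resuspended in HBSS, and ROS read by flow cytometry. Mean ± SEM of three independent experiments.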

HeLa [8] = test: Effect on Bax protein expression in human HeLa cells at 0.25 to 0.5 uM after 24 to 48 hrs by Western blot analysis; assay type: functional, cell-based; outline: as §2
HeLa [9] = test: Effect on Bcl2 protein expression in human HeLa cells at 0.25 to 0.5 uM after 24 hrs by Western blot analysis; assay type: functional, cell-based; outline: as §2
HeLa [10] = test: Induction of apoptosis in human HeLa cells assessed as decrease in Bcl2 protein expression at 0.25 to 0.5 uM after 48 hrs by Western blot analysis; assay type: functional, cell-based; outline: as §2
HT-29 = test: Antitumor activity against human HT-29 cells xenografted in BALB/c nude mouse assessed as reduction in tumor growth at 100 mg/kg, ip administered 3 times per week for 1 week; assay type: functional; design: scale not given: the % may be the effect or the level left; conditions: route intraperitoneal
Outline: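 HT-29 cells (1 × 10⁷/mL in serum-free RPMI 1640, 0.2 mL) were injected subcutaneously in the back of nude mice. At about 300 mm³ tumours, 18 mice were randomised to vehicle or drug groups. Drug in DMSO was given i.p. at 0.01 mL/g, 100 mg/kg, three times weekly for one week. Tumour volume = (L × W²)/2 by caliper; body weight also recorded; six mice per group.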

Mus musculus = test: Toxicity in nude BALB/c mouse xenografted with human HT-29 cells assessed as weight changes at 100 mg/kg, ip administered 3 times per week for 1 week; assay type: organism-based; design: dose 100 mg/kg, route intraperitoneal; conditions: in vivo, 168 h
Outline: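 HT-29 cells in log phase, suspended at 1 × 10⁷ cells/mL in serum-free RPMI 1640, 0.2 mL injected subcutaneously into the back of nude mice. At about 300 mm³, mice were randomised to vehicle or treatment groups (six per group). The compound was given in DMSO by i.p. injection at 0.01 mL/g body weight. Body weight was recorded on set days; mice were euthanised after 23 days.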

LoVo = test: Ratio of IC50 for doxorubicin-resistant human LoVo cells to IC50 for human LoVo cells; assay type: functional

COc1cc(C(=O)c2sc(N3CCCC3)nc2N)cc(OC)c1OC showed an IC50 (L1210) of 370 nM, an IC50 (FM3A) of 180 nM and an IC50 (CCRF-CEM) of 320 nM. For the same compound, the inhibition (Bos taurus) was 67%, the IC50 [1] was 160 nM and the Activity (HeLa [2]) was “Dose-dependent effect”. For the same compound, the Activity (HeLa [3]) was “Active”, the Activity (HeLa [4]) was “Active” and the Activity (HeLa [5]) was “Active”. The Activity (HeLa [6]) was “Active”, the Activity (HeLa [7]) was “Active” and the Activity (HeLa [8]) was “inactive”. The Activity (HeLa [9]) was “inactive”, the Activity (HeLa [10]) was “Active” and the Activity (HT-29) was 58%. The Activity (Mus musculus) was “Non-toxic” and the “Ratio IC50” value (LoVo) was 4.3.
